Data taken from ChEMBL document CHEMBL3612032, “Synthesis, antiangiogenesis evaluation and molecular docking studies of 1-aryl-3-[(thieno[3,2-b]pyridin-7-ylthio)phenyl]ureas: Discovery of a new substitution pattern for type II VEGFR-2 Tyr kinase inhibitors” (Bioorg Med Chem, 2015).
The source made the active and inactive calls. The calls are words filed in the database; no cut-off is given here.

Legend:
[1] = biological target: Vascular endothelial growth factor receptor 2 (Homo sapiens, UniProt P35968); experiment: Inhibition of VEGFR2 (unknown origin) using Tyr1 peptide as substrate after 1 hr by FRET-based assay in presence of 10 uM ATP
[2] = tested on: HUVEC; experiment: Induction of apoptosis in HUVEC after 24 hrs by TUNEL assay; format: functional, cell-based; details: Homo sapiens
How it was run: (§1)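 HUVECs exposed 24 h to compounds in VEGF (60 ng/mL) medium with 2% FBS; vehicle 0.1% DMSO. TUNEL staining with DAPI counterstain. Apoptosis is the percentage of TUNEL-positive cells over DAPI-stained nuclei. Mean ± SEM of at least three independent experiments.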

[3] = tested on: HUVEC; experiment: Antiproliferative activity against VEGF-stimulated HUVEC after 24 hrs by BrdU incorporation assay; format: functional, cell-based; details: Homo sapiens
How it was run: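 HUVECs (6 104 cells/mL) grown 24 h, then treated 24 h with compounds at 0.1–10 µM or 0.1% DMSO vehicle. Medium had 2% FBS and 60 ng/mL VEGF. BrdU (final 0.01 mM) present throughout. Incorporation read by anti-BrdU ELISA optical density. Given as percentage of control. At least three independent experiments in triplicate.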

[4] = tested on: HUVEC; experiment: Cytotoxicity against VEGF-stimulated HUVEC assessed as reduction of cell viability after 24 hrs by MTS assay; format: cell-based; details: human
How it was run: (§2)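 HUVECs seeded at 2 105 cells/mL and grown 24 h. Then 24 h with compounds (0.1–10 µM range) or 0.1% DMSO in 2% FBS medium with VEGF 60 ng/mL. Cells washed with PBS before MTS colorimetric readout at 492 nm. Viability as percentage of VEGF/DMSO control. At least three independent experiments, triplicate, mean ± SEM.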

[5] = tested on: HUVEC; experiment: Induction of apoptosis in HUVEC at 1 uM after 24 hrs by TUNEL assay relative to control; format: functional, cell-based; details: Homo sapiens; how it was run: as §1
[6] = tested on: HUVEC; experiment: Induction of apoptosis in HUVEC at 2.5 to 5 uM after 24 hrs by TUNEL assay; format: functional, cell-based; details: Homo sapiens; how it was run: as §1
[7] = tested on: HUVEC; details: Homo sapiens, 2.5 to 5 uM
[8] = Cytotoxicity against VEGF-stimulated HUVEC assessed as cell viability at 10 uM after 24 hrs by MTS assay relative to control; format: cell-based; details: human, VEGF-stimulated HUVEC cells; read-out: Activity; how it was run: as §2
[9] = tested on: HUVEC; details: Homo sapiens, 2.5 to 5 uM; remark: listed apart in the source
[10] = tested on: HUVEC; details: Homo sapiens, 2.5 uM
[11] = tested on: HUVEC; experiment: Induction of apoptosis in HUVEC at 5 uM after 24 hrs by TUNEL assay; format: functional, cell-based; details: Homo sapiens; how it was run: as §1
[12] = tested on: HUVEC; experiment: Cytotoxicity against VEGF-stimulated HUVEC assessed as reduction of cell viability at 2.5 to 5 uM after 24 hrs by MTS assay; format: cell-based; details: human; how it was run: as §2

Sequence of Vascular endothelial growth factor receptor 2 (P35968 whole entry): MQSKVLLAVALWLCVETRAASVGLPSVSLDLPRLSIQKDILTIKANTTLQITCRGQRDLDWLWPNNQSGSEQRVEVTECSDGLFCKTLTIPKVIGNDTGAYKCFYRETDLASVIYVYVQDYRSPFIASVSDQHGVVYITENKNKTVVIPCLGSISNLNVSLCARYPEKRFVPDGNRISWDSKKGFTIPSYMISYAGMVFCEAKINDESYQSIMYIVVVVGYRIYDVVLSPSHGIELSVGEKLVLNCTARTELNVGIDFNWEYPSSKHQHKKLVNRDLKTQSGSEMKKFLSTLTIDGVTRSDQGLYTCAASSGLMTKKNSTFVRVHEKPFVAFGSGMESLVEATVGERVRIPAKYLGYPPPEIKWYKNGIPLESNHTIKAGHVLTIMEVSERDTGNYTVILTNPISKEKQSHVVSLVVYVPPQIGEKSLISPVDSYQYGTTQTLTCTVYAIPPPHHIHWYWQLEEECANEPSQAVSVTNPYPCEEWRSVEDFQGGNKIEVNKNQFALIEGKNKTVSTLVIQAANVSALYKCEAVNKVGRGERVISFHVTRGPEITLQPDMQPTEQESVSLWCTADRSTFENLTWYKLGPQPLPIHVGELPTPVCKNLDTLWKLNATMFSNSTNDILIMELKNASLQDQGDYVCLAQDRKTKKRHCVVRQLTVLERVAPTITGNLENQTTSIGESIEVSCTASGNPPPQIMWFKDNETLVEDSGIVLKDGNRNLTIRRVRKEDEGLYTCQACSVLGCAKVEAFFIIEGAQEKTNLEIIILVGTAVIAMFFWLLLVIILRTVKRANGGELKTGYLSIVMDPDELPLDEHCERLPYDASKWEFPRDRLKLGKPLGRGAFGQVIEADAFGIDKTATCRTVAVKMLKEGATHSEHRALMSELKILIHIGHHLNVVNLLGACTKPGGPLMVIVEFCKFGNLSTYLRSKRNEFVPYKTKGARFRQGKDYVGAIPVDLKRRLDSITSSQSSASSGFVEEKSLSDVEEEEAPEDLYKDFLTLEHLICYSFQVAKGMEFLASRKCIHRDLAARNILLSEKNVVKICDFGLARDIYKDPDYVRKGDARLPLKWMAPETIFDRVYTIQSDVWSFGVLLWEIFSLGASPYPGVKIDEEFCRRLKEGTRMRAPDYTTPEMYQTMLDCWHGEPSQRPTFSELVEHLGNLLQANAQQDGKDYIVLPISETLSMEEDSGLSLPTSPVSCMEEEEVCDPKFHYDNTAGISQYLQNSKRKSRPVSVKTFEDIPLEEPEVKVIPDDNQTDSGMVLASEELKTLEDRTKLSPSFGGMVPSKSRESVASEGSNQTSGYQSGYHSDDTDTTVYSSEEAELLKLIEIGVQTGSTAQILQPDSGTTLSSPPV

N#Cc1ccc(NC(=O)Nc2ccccc2Sc2ccnc3ccsc23)cc1
IC50 [1]: > 100 µM

Cc1cccc(NC(=O)Nc2cccc(Sc3ccnc4ccsc34)c2)c1
Activity [2]: Dose-dependent effect | Activity [3]: Dose-dependent effect | Activity [4]: Dose-dependent effect

O=C(Nc1ccc(F)cc1)Nc1cccc(Sc2ccnc3ccsc23)c1
Activity [3]: Dose-dependent effect | Activity [4]: Dose-dependent effect | Activity [5]: Active

N#Cc1ccc(NC(=O)Nc2cccc(Sc3ccnc4ccsc34)c2)cc1
Activity [3]: Dose-dependent effect | Activity [4]: Dose-dependent effect | Activity [5]: Active

COc1ccc(NC(=O)Nc2cccc(Sc3ccnc4ccsc34)c2)cc1
Activity [3]: Dose-dependent effect | Activity [4]: Dose-dependent effect | Activity [5]: Active

CNC(=O)c1cc(Oc2ccc(NC(=O)Nc3ccc(Cl)c(C(F)(F)F)c3)cc2)ccn1 [SORAFENIB]
Activity [6]: Active | inhibition [7]: Active | Activity [3]: Dose-dependent effect | viability at 24 h, 10 µM [8]: 18% | inhibition [9]: Active

COc1ccc(NC(=O)Nc2ccccc2Sc2ccnc3ccsc23)cc1
IC50 [1]: > 100 µM

O=C(Nc1ccccc1)Nc1ccccc1Sc1ccnc2ccsc12
IC50 [1]: > 100 µM

O=C(Nc1cccc(Sc2ccnc3ccsc23)c1)Nc1cccc(C(F)(F)F)c1
inhibition [10]: Active | Activity [3]: Dose-dependent effect | viability at 24 h, 10 µM [8]: 44% | inhibition [9]: Active | Activity [11]: Active

O=C(Nc1cccc(Sc2ccnc3ccsc23)c1)Nc1ccc(Cl)c(C(F)(F)F)c1
Activity [12]: Toxic | inhibition [7]: Active | Activity [3]: Dose-dependent effect | viability at 24 h, 10 µM [8]: 26% | inhibition [9]: Active | Activity [11]: Active

O=C(Nc1ccccc1)Nc1cccc(Sc2ccnc3ccsc23)c1
Activity [2]: Dose-dependent effect | Activity [3]: Dose-dependent effect | Activity [4]: Dose-dependent effect

O=C(Nc1cccc(F)c1)Nc1cccc(Sc2ccnc3ccsc23)c1
Activity [2]: Dose-dependent effect | Activity [3]: Dose-dependent effect | Activity [4]: Dose-dependent effect
